In ChEMBL document CHEMBL4118253, “Expedient synthesis and biological evaluation of alkenyl acyclic nucleoside phosphonate prodrugs” (Bioorg Med Chem, 2018):
pEC50: −log10 of the molar value.

Assays:
[1] = Cytotoxicity against MDCK cells assessed as alteration of cell morphology by microscopic analysis; assay type: cell-based, Canis lupus familiaris; conditions: dog
[2] = system: Mammalian orthoreovirus 1; experiment: Antiviral activity against Reovirus-1 infected in human HeLa cells assessed as inhibition of virus-induced cytopathicity; assay type: functional, organism-based; conditions: Mammalian orthoreovirus 1, HeLa
Human alphaherpesvirus 3 [3] = experiment: Antiviral activity against thymidine kinase deficient Varicella-Zoster virus infected in HEL cells assessed as reduction in virus plaque formation; assay type: functional, organism-based; conditions: Human alphaherpesvirus 3, HEL
Influenza A virus H3N2 [4] = experiment: Antiviral activity against Influenza A virus H3N2 infected in MDCK cells assessed as inhibition of virus-induced visual cytopathicity; assay type: functional, organism-based
Human alphaherpesvirus 1 [5] = experiment: Antiviral activity against acyclovir-resistant thymidine kinase deficient Herpes simplex virus 1 KOS infected in HEL cells assessed as inhibition of virus-induced cytopathicity; assay type: functional, organism-based; conditions: Human alphaherpesvirus 1, KOS
Human respirovirus 3 = experiment: Antiviral activity against Parainfluenza virus 3 infected in human HeLa cells assessed as inhibition of virus-induced cytopathicity; assay type: functional, organism-based; conditions: Human respirovirus 3, HeLa
Human alphaherpesvirus 2 = experiment: Antiviral activity against Herpes simplex virus 2 G infected in HEL cells assessed as inhibition of virus-induced cytopathicity; assay type: functional, organism-based; conditions: Human alphaherpesvirus 2, strain G
[6] = Cytotoxicity against human HeLa cells assessed as alteration of cell morphology by microscopic analysis; assay type: cell-based
Yellow fever virus = experiment: Antiviral activity against Yellow fever virus infected in African green monkey Vero cells assessed as inhibition of virus-induced cytopathicity; assay type: functional, organism-based
Influenza A virus H3N2 [7] = experiment: Antiviral activity against Influenza A virus H3N2 infected in MDCK cells assessed as inhibition of virus-induced cytopathicity by MTS assay; assay type: functional, organism-based
[8] = system: Respiratory syncytial virus; experiment: Antiviral activity against Respiratory syncytial virus infected in human HeLa cells assessed as inhibition of virus-induced cytopathicity; assay type: functional, organism-based
Influenza B virus [9] = experiment: Antiviral activity against Influenza B virus infected in MDCK cells assessed as inhibition of virus-induced cytopathicity by MTS assay; assay type: functional, organism-based
Human adenovirus 2 = experiment: Antiviral activity against Adenovirus 2 infected in HEL cells assessed as inhibition of virus-induced cytopathicity; assay type: functional, organism-based; conditions: Human mastadenovirus C
Human betaherpesvirus 5 [10] = experiment: Antiviral activity against Human cytomegalovirus AD169 infected in HEL cells assessed as inhibition of virus-induced cytopathicity; assay type: functional, organism-based; conditions: Human betaherpesvirus 5, AD169, HEL
Vaccinia virus = experiment: Antiviral activity against Vaccinia virus infected in HEL cells assessed as inhibition of virus-induced cytopathicity; assay type: functional, organism-based; conditions: Orthopoxvirus vaccinia
Human betaherpesvirus 5 [11] = experiment: Antiviral activity against Human cytomegalovirus Davis infected in HEL cells assessed as inhibition of virus-induced cytopathicity; assay type: functional, organism-based; conditions: Human betaherpesvirus 5, Davis
Human alphaherpesvirus 1 [12] = experiment: Antiviral activity against Herpes simplex virus 1 KOS infected in HEL cells assessed as inhibition of virus-induced cytopathicity; assay type: functional, organism-based; conditions: Human alphaherpesvirus 1, KOS
Human coronavirus 229E = experiment: Antiviral activity against Human coronavirus 229E infected in HEL cells assessed as inhibition of virus-induced cytopathicity; assay type: functional, organism-based
[13] = Cytotoxicity against African green monkey Vero cells assessed as alteration of cell morphology by microscopic analysis; assay type: cell-based; conditions: chlorocebus sabaeus
Procedure, shortened: (§1)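 The value is the minimal cytotoxic concentration (MCC), the lowest concentration that causes a microscopically visible change in cell morphology. It was read in the same HEL or Vero cell cultures used for the antiviral tests.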

Coxsackievirus B4 = experiment: Antiviral activity against Coxsackie virus B4 infected in African green monkey Vero cells assessed as inhibition of virus-induced cytopathicity; assay type: functional, organism-based; conditions: Enterovirus B
Influenza A virus [14] = experiment: Antiviral activity against Influenza A virus H1N1 infected in MDCK cells assessed as inhibition of virus-induced visual cytopathicity; assay type: functional, organism-based
Sindbis virus = experiment: Antiviral activity against Sindbis Virus infected in African green monkey Vero cells assessed as inhibition of virus-induced cytopathicity; assay type: functional, organism-based
Punta Toro virus = experiment: Antiviral activity against Punta Toro virus infected in African green monkey Vero cells assessed as inhibition of virus-induced cytopathicity; assay type: functional, organism-based
[15] = Cytotoxicity against HEL cells assessed as alteration of cell morphology by microscopic analysis; assay type: cell-based; conditions: human; procedure, shortened: as §1
Human alphaherpesvirus 3 [16] = experiment: Antiviral activity against thymidine kinase expressing Varicella-Zoster virus infected in HEL cells assessed as reduction in virus plaque formation; assay type: functional, organism-based; conditions: Human alphaherpesvirus 3, HEL
Influenza A virus [17] = experiment: Antiviral activity against Influenza A virus H1N1 infected in MDCK cells assessed as inhibition of virus-induced cytopathicity by MTS assay; assay type: functional, organism-based
Influenza B virus [18] = experiment: Antiviral activity against Influenza B virus infected in MDCK cells assessed as inhibition of virus-induced visual cytopathicity; assay type: functional, organism-based
[19] = system: Vesicular stomatitis virus; experiment: Antiviral activity against Vesicular stomatitis virus infected in human HeLa cells assessed as inhibition of virus-induced cytopathicity; assay type: functional, organism-based

C/C(=C\CP(=O)(N[C@@H](C)C(=O)OCc1ccccc1)Oc1ccccc1)Cn1ccc(=O)[nH]c1=O (some centres not stated)
MCC [1]: > 100 µM
pEC50 [2]: < 4.00
pEC50 (Human alphaherpesvirus 3 [3]): < 4.00
pEC50 (Influenza A virus H3N2 [4]): < 4.00
pEC50 (Human alphaherpesvirus 1 [5]): < 4.00
pEC50 (Human respirovirus 3): < 4.00
pEC50 (Human alphaherpesvirus 2): < 4.00
MCC [6]: > 100 µM
pEC50 (Yellow fever virus): < 4.00
pEC50 (Influenza A virus H3N2 [7]): < 4.00
pEC50 [8]: < 4.00
pEC50 (Influenza B virus [9]): < 4.00
pEC50 (Human adenovirus 2): < 4.00
pEC50 (Human betaherpesvirus 5 [10]): < 4.00
pEC50 (Vaccinia virus): < 4.00
pEC50 (Human betaherpesvirus 5 [11]): < 4.00
pEC50 (Human alphaherpesvirus 1 [12]): < 4.00
pEC50 (Human coronavirus 229E): < 4.00
MCC [13]: > 100 µM
pEC50 (Coxsackievirus B4): < 4.00
pEC50 (Influenza A virus [14]): < 4.00
pEC50 (Sindbis virus): < 4.00
pEC50 (Punta Toro virus): < 4.00
MCC [15]: > 100 µM
pEC50 (Human alphaherpesvirus 3 [16]): < 4.00
pEC50 (Influenza A virus [17]): < 4.00
pEC50 (Influenza B virus [18]): < 4.00
pEC50 [19]: < 4.00

C/C(=C\CP(=O)(N[C@@H](C)C(=O)OC(C)C)Oc1cccc2ccccc12)Cn1ccc(=O)[nH]c1=O (some centres not stated)
MCC [1]: > 100 µM
pEC50 [2]: < 4.00
pEC50 (Human alphaherpesvirus 3 [3]): < 4.00
pEC50 (Influenza A virus H3N2 [4]): < 4.00
pEC50 (Human alphaherpesvirus 1 [5]): < 4.00
pEC50 (Human respirovirus 3): < 4.00
pEC50 (Human alphaherpesvirus 2): < 4.00
MCC [6]: > 100 µM
pEC50 (Yellow fever virus): < 4.00
pEC50 (Influenza A virus H3N2 [7]): < 4.00
pEC50 [8]: < 4.00
pEC50 (Influenza B virus [9]): < 4.00
pEC50 (Human adenovirus 2): < 4.00
pEC50 (Human betaherpesvirus 5 [10]): < 4.00
pEC50 (Vaccinia virus): < 4.00
pEC50 (Human betaherpesvirus 5 [11]): < 4.00
pEC50 (Human alphaherpesvirus 1 [12]): < 4.00
pEC50 (Human coronavirus 229E): < 4.00
MCC [13]: > 100 µM
pEC50 (Coxsackievirus B4): < 4.00
pEC50 (Influenza A virus [14]): < 4.00
pEC50 (Sindbis virus): < 4.00
pEC50 (Punta Toro virus): < 4.00
MCC [15]: > 100 µM
pEC50 (Human alphaherpesvirus 3 [16]): 4.70
pEC50 (Influenza A virus [17]): < 4.00
pEC50 (Influenza B virus [18]): < 4.00
pEC50 [19]: < 4.00

C/C(=C/CP(=O)(N[C@@H](C)C(=O)OC(C)C)Oc1cccc2ccccc12)Cn1cc(C)c(=O)[nH]c1=O (some centres not stated)
MCC [1]: 100 µM
pEC50 [2]: < 4.00
pEC50 (Human alphaherpesvirus 3 [3]): 4.38
pEC50 (Influenza A virus H3N2 [4]): < 4.00
pEC50 (Human alphaherpesvirus 1 [5]): < 4.00
pEC50 (Human respirovirus 3): < 4.00
pEC50 (Human alphaherpesvirus 2): < 4.00
MCC [6]: ≥ 20 µM
pEC50 (Yellow fever virus): < 4.00
pEC50 (Influenza A virus H3N2 [7]): < 4.00
pEC50 [8]: < 4.00
pEC50 (Influenza B virus [9]): < 4.00
pEC50 (Human adenovirus 2): < 4.00
pEC50 (Human betaherpesvirus 5 [10]): < 4.70
pEC50 (Vaccinia virus): < 4.00
pEC50 (Human betaherpesvirus 5 [11]): 4.35
pEC50 (Human alphaherpesvirus 1 [12]): < 4.00
pEC50 (Human coronavirus 229E): < 4.00
MCC [13]: ≥ 20 µM
pEC50 (Coxsackievirus B4): < 4.00
pEC50 (Influenza A virus [14]): < 4.00
pEC50 (Sindbis virus): < 4.00
pEC50 (Punta Toro virus): < 4.00
MCC [15]: 100 µM
pEC50 (Human alphaherpesvirus 3 [16]): 4.40
pEC50 (Influenza A virus [17]): < 4.00
pEC50 (Influenza B virus [18]): < 4.00
pEC50 [19]: < 4.00

C/C(=C/CP(=O)(N[C@@H](C)C(=O)OC(C)C)Oc1cccc2c1CCCC2)Cn1ccc(=O)[nH]c1=O (some centres not stated)
MCC [1]: 100 µM
pEC50 [2]: < 4.00
pEC50 (Human alphaherpesvirus 3 [3]): 4.00
pEC50 (Influenza A virus H3N2 [4]): < 4.00
pEC50 (Human alphaherpesvirus 1 [5]): < 4.00
pEC50 (Human respirovirus 3): < 4.00
pEC50 (Human alphaherpesvirus 2): < 4.00
MCC [6]: > 100 µM
pEC50 (Yellow fever virus): < 4.00
pEC50 (Influenza A virus H3N2 [7]): < 4.00
pEC50 [8]: < 4.00
pEC50 (Influenza B virus [9]): < 4.00
pEC50 (Human adenovirus 2): < 4.00
pEC50 (Human betaherpesvirus 5 [10]): < 4.70
pEC50 (Vaccinia virus): < 4.00
pEC50 (Human betaherpesvirus 5 [11]): 4.26
pEC50 (Human alphaherpesvirus 1 [12]): < 4.00
pEC50 (Human coronavirus 229E): < 4.00
MCC [13]: > 100 µM
pEC50 (Coxsackievirus B4): < 4.00
pEC50 (Influenza A virus [14]): < 4.00
pEC50 (Sindbis virus): < 4.00
pEC50 (Punta Toro virus): < 4.00
MCC [15]: 100 µM
pEC50 (Human alphaherpesvirus 3 [16]): 4.23
pEC50 (Influenza A virus [17]): 4.00
pEC50 (Influenza B virus [18]): < 4.00
pEC50 [19]: < 4.00
